# Experimental data reported in paper PMC2795045 (Chemico-biological interactions, 2010).
# Read-outs that look alike come from different tables or passages of the source.
# Legend:
# XLK-WG cells [1] = assay: CYP1A6/CYP1A7 mRNA induction in XLK-WG cells by quantitative RT-PCR; format: cell-based, Xenopus laevis
# XLK-WG cells [2] = assay: Affymetrix expression microarray of XLK-WG cells; format: cell-based, Xenopus laevis; settings: for Genes altered ≥ 2-fold: Induced / Genes altered ≥ 2-fold: Repressed / Genes altered (p ≤ 0.01): Induced / Genes altered (p ≤ 0.01): Repressed: 3 hours, number of genes; for Genes altered (p ≤ 0.01): Induced / Genes altered (p ≤ 0.01): Repressed: no two-fold cutoff; for fold induction at 0.1 µM: Xenopus laevis, 3 h
# CYP1A6 (Xl.1692) mRNA [3] = assay: Affymetrix expression microarray of XLK-WG cells; format: cell-based, Xenopus laevis; settings: Xenopus laevis
# CYP1A7 (Xl.1220) mRNA [4] = assay: Affymetrix expression microarray of XLK-WG cells; format: cell-based, Xenopus laevis; settings: Xenopus laevis
# XLK-WG cells [5] = assay: qRT-PCR of selected altered transcripts in XLK-WG cells; format: cell-based, Xenopus laevis; settings: XLK-WG cells, relative to vehicle-treated control; for Xl.14954 (similar to voltage-gated potassium channel subunit MiRP4.1) fold induction, qRT-PCR: table row r10; for Xl.14954 fold induction, qRT-PCR: table row r16
# CYP1A6 (Xl.1692) mRNA [6] = assay: as above; format: cell-based, Xenopus laevis; settings: Xenopus laevis
# CYP1A7 (Xl.1220) mRNA [7] = assay: as above; format: cell-based, Xenopus laevis; settings: Xenopus laevis
# XLK-WG cells [8] = assay: CYP1A activity; format: cell-based, Xenopus laevis; settings: XLK-WG cells, at the concentration of maximum response
# CYP1A [9] = assay: CYP1A activity; format: cell-based, Xenopus laevis; settings: Xenopus laevis
# CYP1A1 = CYP1A1 mRNA induction in Hepa1c1c7 cells by quantitative RT-PCR; format: cell-based, mouse; settings: mouse, EC50 for CYP1A1 mRNA induction, 3 hours exposure, qRT-PCR, ± SE
# Hepa1c1c7 cells [10] = assay: as above; format: cell-based, mouse; settings: read-out: EC50 for CYP1A1 mRNA induction, 3 hours exposure, qRT-PCR, ± SE
# Hepa1c1c7 cells [11] = assay: CYP1A activity; format: cell-based, mouse; settings: for maximum EROD activity in Hepa1c1c7 cells relative to XLK-WG cells / maximum EROD activity induced: 3 hour treatment; for maximum EROD activity induced: ± SE
# XLK-WG cells [12] = assay: Semi-quantitative RT-PCR of AHR pathway transcripts in XLK-WG cells; format: cell-based, Xenopus laevis; settings: 100 nM TCDD, 24 hours
# Method in brief: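 XLK-WG cells were kept in the dark at 29 °C and 5% CO2 in RPMI-1640 with 20% FBS, then grown to near confluence. They were exposed for 24 h to 100 nM TCDD or DMSO vehicle (0.25% final). Total RNA was column-extracted, and RT-PCR covered CYP1A6, CYP1A7, AHR1α, AHR1β, ARNT1 and ARNT2. Cycling was 95 °C/1 min; 43 cycles of […], 50 °C/30 sec, 72 °C/60 sec; then 72 °C/7 min. A no-RT control was included.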
# CYP1A [13] = assay: CYP1A activity; format: cell-based, mouse; settings: mouse
# [14] = read-out: Hypothetical protein MCG81225 (similar to Zn-finger protein 410; Xl.16594) fold induction, Microarray
smiles,measurement,setting,value
"O=Cc1c2[nH]c3ccccc3c2cc2[nH]c3ccccc3c12 [FICZ, 6-formylindolo[3,2-b]carbazole]",CYP1A6/7 mRNA quantities after 3 hours exposure relative to 24 hours exposure,XLK-WG cells [1],up to 5 fold
same,CYP1A7 mRNA induction after 3 hours relative to after 24 hours,XLK-WG cells [1]; highest dosage of FICZ,5 fold
same,number of transcripts with altered expression in excess of TCDD,"XLK-WG cells [2]; XLK-WG cells, 100 nM",105
same,Genes altered ≥ 2-fold: Induced,"XLK-WG cells [2]; XLK-WG cells, 100 nM",24
same,Genes altered ≥ 2-fold: Repressed,"XLK-WG cells [2]; XLK-WG cells, 100 nM",2
same,Genes altered (p ≤ 0.01): Induced,"XLK-WG cells [2]; XLK-WG cells, 100 nM",113
same,Genes altered (p ≤ 0.01): Repressed,"XLK-WG cells [2]; XLK-WG cells, 100 nM",35
same,fold induction at 0.1 µM,XLK-WG cells [2]; [14],1.3
same,fold induction at 0.1 µM,"XLK-WG cells [2]; read-out: KCNE5.1: voltage-gated potassium channel subunit MiRP4.1 (Xl.16370) fold induction, Microarray",2
same,fold induction at 0.1 µM,"XLK-WG cells [2]; read-out: MGC52735:similar to gap-jct protein alpha-7 (Xl.3337) fold induction, Microarray",5.2
same,fold induction at 0.1 µM,"XLK-WG cells [2]; read-out: MGC85390 (Xl.23887; similar to RAB 40B, RAS oncogene family) fold induction, Microarray",2.1
same,fold induction at 0.1 µM,"XLK-WG cells [2]; read-out: Peripheral Myelin protein 22 (Xl.11939/Xl.14729) fold induction, Microarray",2.2
same,fold induction at 0.1 µM,"XLK-WG cells [2]; read-out: SYNE 1 (Xl. 14119) fold induction, Microarray",6.7
same,fold induction at 0.1 µM,"XLK-WG cells [2]; read-out: Xl.13754 (similar to C219-reactive peptide) fold induction, Microarray",3.1
same,fold induction at 0.1 µM,"XLK-WG cells [2]; read-out: Xl.14584 (similar to gastrula-specific protein kinase) fold induction, Microarray",2.9
same,fold induction at 0.1 µM,"XLK-WG cells [2]; read-out: Xl.14954 (similar to voltage-gated potassium channel subunit MiRP4.1) fold induction, Microarray",3.1
same,fold induction at 0.1 µM,"XLK-WG cells [2]; read-out: Xl.14954 fold induction, Microarray",2.1
same,fold induction at 0.1 µM,"XLK-WG cells [2]; read-out: Xl.25142 fold induction, Microarray",2.1
same,fold induction at 0.1 µM,"XLK-WG cells [2]; read-out: Xl.7783 fold induction, Microarray",5.9
same,fold induction at 0.1 µM,CYP1A6 (Xl.1692) mRNA [3],2.1
same,fold induction at 0.1 µM,CYP1A7 (Xl.1220) mRNA [4],16.1
same,"Hyaluronidase 2 (Xl.6247/Xl.16152) fold induction, qRT-PCR",XLK-WG cells [5],2.7 fold
same,"Hypothetical protein MCG81225 (similar to Zn-finger protein 410; Xl.16594) fold induction, qRT-PCR",XLK-WG cells [5],3.5 fold
same,"KCNE5.1: voltage-gated potassium channel subunit MiRP4.1 (Xl.16370) fold induction, qRT-PCR",XLK-WG cells [5],1.6 fold
same,"MGC52735:similar to gap-jct protein alpha-7 (Xl.3337) fold induction, qRT-PCR",XLK-WG cells [5],304 fold
same,"Peripheral Myelin protein 22 (Xl.11939/Xl.14729) fold induction, qRT-PCR",XLK-WG cells [5],1.0 fold
same,"SYNE 1 (Xl. 14119) fold induction, qRT-PCR",XLK-WG cells [5],106 fold
same,"Xl.13754 (similar to C219-reactive peptide) fold induction, qRT-PCR",XLK-WG cells [5],4.6 fold
same,"Xl.14584 (similar to gastrula-specific protein kinase) fold induction, qRT-PCR",XLK-WG cells [5],10.6 fold
same,"Xl.25142 fold induction, qRT-PCR",XLK-WG cells [5],1.8 fold
same,"Xl.7783 fold induction, qRT-PCR",XLK-WG cells [5],4.3 fold
same,"Xl.14954 (similar to voltage-gated potassium channel subunit MiRP4.1) fold induction, qRT-PCR",XLK-WG cells [5],9.5 fold
same,"Xl.14954 fold induction, qRT-PCR",XLK-WG cells [5],1.9 fold
same,fold induction,CYP1A6 (Xl.1692) mRNA [6],455
same,fold induction,CYP1A7 (Xl.1220) mRNA [7],412
same,rise of induced CYP1A activity with 24 hours versus 3 hour exposure,XLK-WG cells [8],more than 20 fold
same,EC50,"CYP1A [9]; EC50 of induced CYP1A activity (EROD), XLK-WG cells, 3 hour exposure, ± SE",0.56 ± 0.15 nM
same,EC50,CYP1A1,~0.06 nM
same,EC50,Hepa1c1c7 cells [10],0.07 ± 0.02 nM
same,maximum EROD activity in Hepa1c1c7 cells relative to XLK-WG cells,Hepa1c1c7 cells [11],~ 20 fold
same,EROD EC50 after 24 hours relative to EC50 after 3 hours,Hepa1c1c7 cells [11]; Hepa1c1c7 cells,~ 50 fold
same,maximum EROD activity induced,Hepa1c1c7 cells [11]; Hepa1c1c7 cells,8.83 ± 2.72 pmol • mg protein^−1 • min^−1
"Clc1cc2c(cc1Cl)Oc1cc(Cl)c(Cl)cc1O2 [TCDD, 2,3,7,8-tetrachlorodibenzo-p-dioxin]",Genes altered ≥ 2-fold: Induced,"XLK-WG cells [2]; XLK-WG cells, 100 nM",3
same,Genes altered ≥ 2-fold: Repressed,"XLK-WG cells [2]; XLK-WG cells, 100 nM",1
same,Genes altered (p ≤ 0.01): Induced,"XLK-WG cells [2]; XLK-WG cells, 100 nM",31
same,Genes altered (p ≤ 0.01): Repressed,"XLK-WG cells [2]; XLK-WG cells, 100 nM",12
same,fold induction at 0.1 µM,XLK-WG cells [2]; [14],1.3
same,"fold induction at 3 h, 0.1 µM",CYP1A6 (Xl.1692) mRNA [3],1.7
same,"fold induction at 3 h, 0.1 µM",CYP1A7 (Xl.1220) mRNA [4],6.7
same,"Hyaluronidase 2 (Xl.6247/Xl.16152) fold induction, qRT-PCR",XLK-WG cells [5],1.6 fold
same,"Hypothetical protein MCG81225 (similar to Zn-finger protein 410; Xl.16594) fold induction, qRT-PCR",XLK-WG cells [5],3.2 fold
same,"KCNE5.1: voltage-gated potassium channel subunit MiRP4.1 (Xl.16370) fold induction, qRT-PCR",XLK-WG cells [5],2.0 fold
same,"MGC52735:similar to gap-jct protein alpha-7 (Xl.3337) fold induction, qRT-PCR",XLK-WG cells [5],69.1 fold
same,"MGC85390 (Xl.23887; similar to RAB 40B, RAS oncogene family) fold induction, qRT-PCR",XLK-WG cells [5],2.0 fold
same,"Peripheral Myelin protein 22 (Xl.11939/Xl.14729) fold induction, qRT-PCR",XLK-WG cells [5],1.1 fold
same,"SYNE 1 (Xl. 14119) fold induction, qRT-PCR",XLK-WG cells [5],8.4 fold
same,"Xl.13754 (similar to C219-reactive peptide) fold induction, qRT-PCR",XLK-WG cells [5],2.2 fold
same,"Xl.14584 (similar to gastrula-specific protein kinase) fold induction, qRT-PCR",XLK-WG cells [5],10.1 fold
same,"Xl.25142 fold induction, qRT-PCR",XLK-WG cells [5],0.9 fold
same,"Xl.7783 fold induction, qRT-PCR",XLK-WG cells [5],2.0 fold
same,"Xl.14954 (similar to voltage-gated potassium channel subunit MiRP4.1) fold induction, qRT-PCR",XLK-WG cells [5],6.6 fold
same,"Xl.14954 fold induction, qRT-PCR",XLK-WG cells [5],3.0 fold
same,"fold induction at 3 h, 100 nM",CYP1A6 (Xl.1692) mRNA [6],427
same,"fold induction at 3 h, 100 nM",CYP1A7 (Xl.1220) mRNA [7],320
same,rise of induced CYP1A activity with 24 hours versus 3 hour exposure,XLK-WG cells [8],more than 20 fold
same,EC50 at 3 h,CYP1A [9],10.5 ± 3.17 nM
same,EC50 at 24 h,CYP1A [9],≥ 95 nM
same,"CYP1A6 and CYP1A7 mRNA expression, semi-quantitative RT-PCR",XLK-WG cells [12],up regulation of CYP1A6 and CYP1A7 mRNAs
same,EC50 at 3 h,CYP1A1,~0.06 nM
same,EC50,Hepa1c1c7 cells [10],0.05 ± 0.02 nM
same,maximum EROD activity in Hepa1c1c7 cells relative to XLK-WG cells,Hepa1c1c7 cells [11],~ 40 fold
same,maximum EROD activity induced,Hepa1c1c7 cells [11]; Hepa1c1c7 cells,13.41 ± 4.61 pmol • mg protein^−1 • min^−1
same,EC50 at 3 h,CYP1A [13],0.03 ± 0.01 nM
same,EC50 at 24 h,CYP1A [13],0.01 ± 0.002 nM
